Source: ChEMBL document CHEMBL4699429, “Novel 1,3,4-thiadiazole compounds as potential MAO-A inhibitors - design, synthesis, biological evaluation and molecular modelling” (RSC Med Chem, 2020)

Key:
[1] = target: T1, Amine oxidase [flavin-containing] A (Homo sapiens, UniProt P21397); experiment: Inhibition of human recombinant MAO-A at 0.1 uM using tyramine as substrate preincubated with enzyme for 30 mins followed by incubation with substrate for 30 mins by Amplex Red reagent based fluorometric method relative to control; conditions: 0.5 h, time 60 min
T1 sequence (P21397 whole entry): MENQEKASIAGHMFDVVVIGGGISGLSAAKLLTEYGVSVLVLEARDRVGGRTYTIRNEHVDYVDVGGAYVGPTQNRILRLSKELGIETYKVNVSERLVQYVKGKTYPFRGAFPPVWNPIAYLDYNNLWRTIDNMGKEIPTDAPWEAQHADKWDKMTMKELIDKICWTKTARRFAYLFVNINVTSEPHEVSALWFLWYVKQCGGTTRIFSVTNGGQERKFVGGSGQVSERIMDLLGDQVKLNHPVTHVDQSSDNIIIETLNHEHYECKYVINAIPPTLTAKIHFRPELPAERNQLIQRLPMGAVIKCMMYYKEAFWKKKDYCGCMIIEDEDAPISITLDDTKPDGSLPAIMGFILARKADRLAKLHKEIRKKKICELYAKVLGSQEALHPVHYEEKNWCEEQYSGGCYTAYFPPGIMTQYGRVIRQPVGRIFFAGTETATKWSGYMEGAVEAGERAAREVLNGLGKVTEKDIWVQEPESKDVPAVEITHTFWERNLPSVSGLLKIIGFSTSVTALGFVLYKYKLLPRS
Outline: (§1)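 Recombinant hMAO-A at 0.5 U/mL in phosphate buffer. Inhibitors are dissolved in 2% DMSO and preincubated with enzyme at 37 °C for 30 min. The working solution is then added: horseradish peroxidase, Amplex (Ampliflu) red and tyramine. Fluorescence (Ex/Em 535/587 nm) is read at 5-min intervals over 30 min at 37 °C. Controls use 2% DMSO. Background without enzyme is subtracted. Peroxidase interference is checked with H2O2.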

[2] = target: T1, Amine oxidase [flavin-containing] A; experiment: Inhibition of human recombinant MAO-A at 1 nM using tyramine as substrate preincubated with enzyme for 30 mins followed by incubation with substrate for 30 mins by Amplex Red reagent based fluorometric method relative to control; conditions: 0.5 h, time 60 min; outline: as §1
[3] = target: T1, Amine oxidase [flavin-containing] A; experiment: Inhibition of human recombinant MAO-A at 100 uM using tyramine as substrate preincubated with enzyme for 30 mins followed by incubation with substrate for 30 mins by Amplex Red reagent based fluorometric method relative to control; conditions: 0.5 h, time 60 min; outline: as §1
[4] = target: T1, Amine oxidase [flavin-containing] A; experiment: Inhibition of human recombinant MAO-A using tyramine as substrate preincubated with enzyme for 30 mins followed by incubation with substrate for 30 mins by Amplex Red reagent based fluorometric method
Outline: as §1, with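 “tyramine.” for “tyramine. Fluorescence (Ex/Em 535/587 nm) is read at 5-min intervals over 30 min at 37 °C.”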

[5] = target: T1, Amine oxidase [flavin-containing] A; experiment: Inhibition of human recombinant MAO-A at 10 uM using tyramine as substrate preincubated with enzyme for 30 mins followed by incubation with substrate for 30 mins by Amplex Red reagent based fluorometric method relative to control; conditions: 0.5 h, time 60 min; outline: as §1
[6] = target: T1, Amine oxidase [flavin-containing] A; experiment: Inhibition of human recombinant MAO-A at 1 uM using tyramine as substrate preincubated with enzyme for 30 mins followed by incubation with substrate for 30 mins by Amplex Red reagent based fluorometric method relative to control; conditions: 0.5 h, time 60 min; outline: as §1
[7] = target: T1, Amine oxidase [flavin-containing] A; experiment: Inhibition of human recombinant MAO-A at 0.01 nM using tyramine as substrate preincubated with enzyme for 30 mins followed by incubation with substrate for 30 mins by Amplex Red reagent based fluorometric method relative to control; conditions: 0.5 h, time 60 min; outline: as §1
[8] = target: T2, Amine oxidase [flavin-containing] B (Homo sapiens, UniProt P27338); experiment: Inhibition of human recombinant MAO-B at 100 uM using tyramine as substrate preincubated with enzyme for 30 mins followed by incubation with substrate for 30 mins by Amplex Red reagent based fluorometric method relative to control; conditions: 0.5 h, read-out: INH
T2 sequence (P27338 whole entry): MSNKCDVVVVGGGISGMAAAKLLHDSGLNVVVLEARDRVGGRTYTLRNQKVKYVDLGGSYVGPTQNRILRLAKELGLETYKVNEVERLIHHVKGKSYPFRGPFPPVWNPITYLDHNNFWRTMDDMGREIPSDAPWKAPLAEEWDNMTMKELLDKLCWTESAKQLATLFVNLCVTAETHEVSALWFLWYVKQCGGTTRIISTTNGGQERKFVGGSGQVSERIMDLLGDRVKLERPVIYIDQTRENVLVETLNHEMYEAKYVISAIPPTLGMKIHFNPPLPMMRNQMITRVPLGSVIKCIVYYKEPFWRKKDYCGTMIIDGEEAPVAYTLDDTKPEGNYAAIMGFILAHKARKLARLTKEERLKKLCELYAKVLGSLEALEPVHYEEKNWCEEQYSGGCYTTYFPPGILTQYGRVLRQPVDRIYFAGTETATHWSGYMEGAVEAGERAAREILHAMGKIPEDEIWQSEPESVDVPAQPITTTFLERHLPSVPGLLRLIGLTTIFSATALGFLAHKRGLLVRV

[9] = target: T1, Amine oxidase [flavin-containing] A; experiment: Inhibition of human recombinant MAO-A at 0.01 uM using tyramine as substrate preincubated with enzyme for 30 mins followed by incubation with substrate for 30 mins by Amplex Red reagent based fluorometric method relative to control; conditions: 0.5 h, time 60 min; outline: as §1
[10] = target: T2, Amine oxidase [flavin-containing] B; experiment: Inhibition of human recombinant MAO-B at 1 mM using tyramine as substrate preincubated with enzyme for 30 mins followed by incubation with substrate for 30 mins by Amplex Red reagent based fluorometric method relative to control; conditions: 0.5 h, read-out: INH
[11] = target: T1, Amine oxidase [flavin-containing] A; experiment: Inhibition of human recombinant MAO-A at 0.1 nM using tyramine as substrate preincubated with enzyme for 30 mins followed by incubation with substrate for 30 mins by Amplex Red reagent based fluorometric method relative to control; conditions: 0.5 h, time 60 min; outline: as §1
[12] = target: T1, Amine oxidase [flavin-containing] A; experiment: Inhibition of human recombinant MAO-A at 1 mM using tyramine as substrate preincubated with enzyme for 30 mins followed by incubation with substrate for 30 mins by Amplex Red reagent based fluorometric method relative to control; conditions: 0.5 h, time 60 min; outline: as §1
[13] = target: T1, Amine oxidase [flavin-containing] A; experiment: Inhibition of human recombinant MAO-A assessed as enzyme residual activity using tyramine as substrate at 4XIC50 incubated with enzyme for 15 mins followed by substrate addition by Amplex Red reagent based fluorometric method relative to control; conditions: 0.25 h
Outline: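 Recombinant hMAO-A (1 U mL⁻¹) preincubated with inhibitor for 15 min at 37 °C in 0.05 M potassium phosphate, pH 7.4, with 5% sucrose and 1% DMSO. The mixture was dialysed 24 h at 4 °C (12 000 Da cut-off) against 100 mM potassium phosphate, pH 7.4, 5% sucrose, with two buffer changes. Residual activity was then measured in triplicate and reported as mean ± SEM.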

[14] = target: T1, Amine oxidase [flavin-containing] A; experiment: Competitive inhibition of human recombinant MAO-A using tyramine as substrate preincubated with enzyme for 30 mins followed by substrate addition and measured for 30 mins by Lineweaver-burk plot analysis

Row | SMILES | inhibition at 0.1 µM [1] [%] | inhibition at 0.001 µM [2] [%] | inhibition at 100 µM [3] [%] | IC50 [4] [nM] | inhibition at 10 µM [5] [%] | inhibition at 1 µM [6] [%] | inhibition at 10 pM [7] [%] | inhibition at 100 µM [8] [%] | inhibition at 0.01 µM [9] [%] | inhibition at 1000 µM [10] [%] | inhibition at 0.0001 µM [11] [%] | inhibition at 1000 µM [12] [%] | Ki [14] [nM] | Activity [13] [%]
1 | O=C(CSc1nnc(Nc2ccccc2)s1)N(Cc1cccc([N+](=O)[O-])c1)c1ccc(F)cc1 | – | – | 41.4 | – | – | – | – | 20.7 | – | 43.1 | – | 89.5 | – | –
2 | CCCCNc1nnc(SCC(=O)N(Cc2cccc([N+](=O)[O-])c2)c2ccc(F)cc2)s1 | 33.6 | 19.7 | 82.3 | 1170 | 76 | 47.3 | 6.94 | 34.3 | 30 | 40.6 | 11.1 | 90.5 | – | –
3 | Cc1ccc(Nc2nnc(SCC(=O)N(Cc3cccc([N+](=O)[O-])c3)c3ccc(F)cc3)s2)cc1 | – | – | 42.7 | – | – | – | – | 26.5 | – | 37.9 | – | 87.6 | – | –
4 | C#CCN(C)CCCOc1ccc(Cl)cc1Cl [CLORGILINE] | 63.9 | 21.7 | 92.1 | – | 88.5 | 79.1 | 11.3 | – | 35.3 | – | 17 | 96.4 | – | 88.315
5 | O=C(NCCN1CCOCC1)c1ccc(Cl)cc1 [MOCLOBEMIDE] | 24.5 | 15.4 | 83.1 | – | 62.4 | 35.8 | 7.25 | – | 19.6 | – | 12.8 | 95.3 | – | 31.253

Further lines, with some results ahead:

Row | inhibition at 0.1 µM [1] [%] | inhibition at 0.001 µM [2] [%] | inhibition at 100 µM [3] [%] | IC50 [4] [nM] | inhibition at 10 µM [5] [%] | inhibition at 1 µM [6] [%] | inhibition at 10 pM [7] [%] | inhibition at 100 µM [8] [%] | inhibition at 0.01 µM [9] [%] | inhibition at 1000 µM [10] [%] | inhibition at 0.0001 µM [11] [%] | inhibition at 1000 µM [12] [%] | Ki [14] [nM] | SMILES | Activity [13] [%]
6 | 43 | 13.6 | 89.1 | 1070 | 86.1 | 46 | 6.87 | 28.5 | 23.9 | 36 | 10.8 | 92.5 | – | CC(C)Nc1nnc(SCC(=O)N(Cc2cccc([N+](=O)[O-])c2)c2ccc(F)cc2)s1 | –
7 | 42.1 | 21 | 89.5 | 336 | 74.1 | 61.9 | 10.3 | 22.4 | 30.3 | 41.3 | 14.2 | 93.6 | – | CCNc1nnc(SCC(=O)N(Cc2cccc([N+](=O)[O-])c2)c2ccc(F)cc2)s1 | –
8 | 45.1 | 20.5 | 91.1 | 241 | 78.3 | 62.3 | 8.5 | 26.8 | 25.1 | 42.7 | 12 | 95 | – | CCCNc1nnc(SCC(=O)N(Cc2cccc([N+](=O)[O-])c2)c2ccc(F)cc2)s1 | –
9 | 43.2 | 20.5 | 86.4 | 502 | 75.2 | 56.5 | 10.2 | 29.2 | 32.7 | 38.1 | 13.5 | 92 | – | C=CCNc1nnc(SCC(=O)N(Cc2cccc([N+](=O)[O-])c2)c2ccc(F)cc2)s1 | –
10 | 31.8 | 17.3 | 84.3 | 1790 | 72.6 | 43.2 | 6.36 | 24.2 | 25.5 | 36 | 12.6 | 93.5 | – | CC(C)CNc1nnc(SCC(=O)N(Cc2cccc([N+](=O)[O-])c2)c2ccc(F)cc2)s1 | –
11 | 61.1 | 26.9 | 91.5 | 60 | 80.6 | 72.7 | 13.5 | 25.7 | 34.7 | 38.6 | 20.1 | 94.1 | 33 | COCCNc1nnc(SCC(=O)N(Cc2cccc([N+](=O)[O-])c2)c2ccc(F)cc2)s1 | 25.956
